This note sets out measurements from ChEMBL document CHEMBL2034936, “Discovery and extensive in vitro evaluations of NK-HDAC-1: a chiral histone deacetylase inhibitor as a promising lead” (J Med Chem, 2012).

Structures are written as SMILES. The source made the active and inactive calls. No cut-off for these calls is given here.

The subject of one assay is HepG2. Description: cells. It is filed as functional. Particulars: Homo sapiens, HepG2, 72 h.
A further assay concerns A549. The experiment in a line: cells. The following applies: Homo sapiens, A549, 72 h. The class given is functional.
A further assay deals with OVCAR-3. The experiment in a line: cells. Particulars: Homo sapiens, OVCAR-3, 72 h. It is filed as functional.
In a further assay the test system is SW-620. Description: cells. The class given is functional. The following applies: Homo sapiens, SW-620, 72 h.
A further assay relates to COLO 205. Description: cells. The following applies: Homo sapiens, COLO 205, 72 h. It is filed as functional.
The target of a further assay is Histone deacetylase. The experiment in a line: Inhibition of HDAC in human HeLa cell nuclear extracts using Ac-Arg-Gly-Lys(Ac)-AMC substrate by fluorimetry. It is filed as protein assay.
For another assay, the system named is K562. Description: cells. The class given is functional. Particulars: Homo sapiens, K562, 72 h.
In a further assay the test system is PC-3. The experiment in a line: cells. The class given is functional. The following applies: Homo sapiens, PC-3, 72 h.
In assay [1] the target is Histone deacetylase (Homo sapiens) (UniProt Q13547+O15379+Q9UBN7+Q92769+Q9UQL6+Q8WUI4+Q9BY41+Q96DB2+P56524+Q9UKV0+Q969S8). Description: Inhibition of HDAC in human MDA-MB-231 cells assessed as stimulation of histone H3 acetylation at 5 uM incubated for 24 hrs by Western blot. The class given is cell-based. In a few lines: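 MDA-MB-231 cells in 35-mm dishes, dosed 24 h at graded concentrations, then trypsinized and PBS-washed. Lysed in RIPA (50 mM Tris-HCl pH 7.5, protease and phosphatase inhibitors) for 30 min at 4 °C, then cleared at 12,000g. Lysate, 60 μg protein by BCA, run on SDS-PAGE and PVDF. Blotted with anti-acetyl-histone H3 and HRP anti-rabbit, read by ECL.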

For a further assay, the system named is MDA-MB-231. The experiment in a line: cells. It is filed as functional. The following applies: Homo sapiens, MDA-MB-231, 72 h.

The term GI50 denotes the concentration giving 50% growth inhibition. Read a low GI50 as greater sensitivity of the cells. As a reminder, the IC50 is the concentration at which inhibition is half-maximal. High values mean lower potency, low ones higher potency. Turning to `O=C(/C=C/c1cn(C/C=C/c2ccccc2)nn1)NO`, the GI50 in the assay on HepG2 is 3200 nM; in the assay with A549, 1900 nM; with OVCAR-3 it was 1100 nM; with SW-620 it was 480 nM; in the assay on COLO 205, 1100 nM; in the assay on K562, 550 nM. For the same compound, the concentration for 50% growth inhibition (GI50) with PC-3 was 1300 nM. The same compound had a half-inhibitory concentration (IC50) against Histone deacetylase of 104 nM.
As for `CC(C)C(c1nc2ccccc2o1)n1cc(/C=C/C(=O)NO)nn1` (racemic), the GI50 with HepG2 came out at 1000 nM; with A549 it was 400 nM; in the assay on MDA-MB-231 it was 170 nM. In [1], the “histone H3 acetylation activity (active/not active)” value is “Active”. Besides, at Histone deacetylase, the IC50 is listed as 23 nM.
In the case of `CC(c1nc2ccccc2o1)n1cc(/C=C/C(=O)NO)nn1` (racemic), the GI50 in the assay on HepG2 is 2900 nM; in the assay with A549, 2400 nM; in the assay with MDA-MB-231, 1200 nM. At Histone deacetylase, the IC50 worked out at 86 nM.
In the case of `O=C(/C=C/c1cn(Cc2nc3ccccc3o2)nn1)NO`, the GI50 in the assay on HepG2 was found to be 6100 nM; with A549, 4700 nM; in the assay with OVCAR-3, 1900 nM; in the assay on SW-620, 1200 nM; with COLO 205 it was 1100 nM; in the assay with MDA-MB-231 it was 1400 nM. For the same compound, the GI50 was 720 nM with K562 and 1600 nM in the assay on PC-3. In addition, the “histone H3 acetylation activity (active/not active)” value in assay [1] is “Active”. The compound further displayed an IC50 at Histone deacetylase of 105 nM.
As to `O=C(O)CC(c1nc2ccccc2o1)n1cc(/C=C/C(=O)NO)nn1` (racemic), the GI50 in the assay on HepG2, with A549 and in the assay with MDA-MB-231 was over 20000 nM throughout. The IC50 against Histone deacetylase is reported as 140 nM.
Consider `O=C(/C=C/c1cn(Cc2nc3ccccc3s2)nn1)NO`, for which the GI50 in the assay with HepG2 turned out to be 8800 nM; in the assay with A549, 2100 nM; in the assay with OVCAR-3 it was 3600 nM; in the assay on SW-620, 1500 nM; with COLO 205 it was 1500 nM; in the assay on K562, 2600 nM. In the assay with PC-3, this compound registered a GI50 of 2900 nM. Further, the “histone H3 acetylation activity (active/not active)” value in assay [1] is “inactive”. At Histone deacetylase, this compound showed an IC50 of 41 nM.
